From the M2OR odorant receptor database come the findings set out here.

Each structure is given as a SMILES string. Where a chain is given by its changes, count along the chain named.

What all share (conditions): stereoisomer not certain
One test deals with T1, OR8D1 (Homo sapiens) (UniProt Q8WZ84).
T1 sequence (whole entry): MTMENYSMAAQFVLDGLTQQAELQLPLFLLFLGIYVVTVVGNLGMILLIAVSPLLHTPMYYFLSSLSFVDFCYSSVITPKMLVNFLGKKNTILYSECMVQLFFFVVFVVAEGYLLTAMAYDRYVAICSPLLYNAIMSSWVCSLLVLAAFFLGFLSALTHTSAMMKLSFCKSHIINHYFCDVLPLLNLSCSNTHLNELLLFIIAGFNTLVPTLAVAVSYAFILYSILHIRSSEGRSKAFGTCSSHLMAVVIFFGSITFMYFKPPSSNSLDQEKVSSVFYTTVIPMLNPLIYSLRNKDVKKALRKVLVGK
An outline of the steps: (§1)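 Values were gathered from published papers (main text and supplementary material), with extra details requested from the original authors when needed, and checked for typos and inconsistencies. Each receptor–molecule pair is called responsive (active) if the original authors judged the measured signal statistically different from baseline, and non-responsive (inactive) otherwise. Assay methods varied by source, often transient mammalian cell-line luciferase assays. Recorded details include cell line, G-protein, co-transfected protein and tags.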

The next test addresses T2, OR8B4 (Homo sapiens) (UniProt Q96RC9).
T2 sequence (whole entry): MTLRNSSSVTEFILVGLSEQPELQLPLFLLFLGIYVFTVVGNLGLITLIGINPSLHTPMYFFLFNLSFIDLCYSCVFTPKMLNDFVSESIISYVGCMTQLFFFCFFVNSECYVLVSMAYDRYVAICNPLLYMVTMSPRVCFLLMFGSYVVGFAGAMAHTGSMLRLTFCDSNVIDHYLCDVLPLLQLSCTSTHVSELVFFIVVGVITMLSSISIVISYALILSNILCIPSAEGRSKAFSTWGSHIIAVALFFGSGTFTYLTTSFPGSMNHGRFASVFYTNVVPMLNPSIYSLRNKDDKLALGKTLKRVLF
The essentials:
as §1

A further test addresses T3, OR8B8 (Homo sapiens) (UniProt Q15620).
T3 sequence (whole entry): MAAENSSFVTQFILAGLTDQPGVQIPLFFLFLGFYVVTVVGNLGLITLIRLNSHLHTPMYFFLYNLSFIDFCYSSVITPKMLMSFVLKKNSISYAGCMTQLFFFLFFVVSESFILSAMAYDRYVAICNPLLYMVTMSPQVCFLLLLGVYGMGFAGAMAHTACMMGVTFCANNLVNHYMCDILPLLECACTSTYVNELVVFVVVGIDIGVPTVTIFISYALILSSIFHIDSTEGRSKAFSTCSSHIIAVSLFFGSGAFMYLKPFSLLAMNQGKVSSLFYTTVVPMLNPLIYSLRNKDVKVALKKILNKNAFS
An outline of the steps: as §1

The next test has as its system T4, OR8B3 H20R Q24R M114I.
T4 sequence (whole entry): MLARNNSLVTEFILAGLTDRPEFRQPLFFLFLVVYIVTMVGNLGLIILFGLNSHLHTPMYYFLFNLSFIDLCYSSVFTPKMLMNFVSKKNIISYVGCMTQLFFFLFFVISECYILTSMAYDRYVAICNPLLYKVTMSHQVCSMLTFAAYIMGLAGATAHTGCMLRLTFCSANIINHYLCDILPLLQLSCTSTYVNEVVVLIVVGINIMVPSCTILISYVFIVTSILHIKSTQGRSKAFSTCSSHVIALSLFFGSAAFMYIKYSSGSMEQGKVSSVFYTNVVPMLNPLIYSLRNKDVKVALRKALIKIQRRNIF
The essentials: as §1

A further test concerns T5, OR8B3 H20R Q24R Y113H.
T5 sequence (whole entry): T4 sequence (whole entry) with Y113H, I114M
An outline of the steps:
as §1

A further test deals with T6, OR8B3 H20R Q24R.
T6 sequence (whole entry): T4 sequence (whole entry) with I114M
An outline of the steps:
as §1

The test system of the next test is T7, OR8B4.
T7 sequence (whole entry): T2 sequence (whole entry) with E22G
The essentials:
as §1

The test system of a further test is T8, OR8B8 L101P.
T8 sequence (whole entry): T3 sequence (whole entry) with L101P
An outline of the steps:
as §1

The subject of another test is T9, OR8D1 C127G L194P.
T9 sequence (whole entry): T1 sequence (whole entry) with C127G, L194P
An outline of the steps: as §1

In the next test the test system is T10, OR8D1 L194P.
T10 sequence (whole entry): T1 sequence (whole entry) with L194P
An outline of the steps: as §1

On to `CCCC(S)CCO` (configuration not stated), for which the “odorant receptor agonist call” value in the test with OR8D1 (Homo sapiens) is “inactive”.

Take `CCCCCC(S)C(C)CO` (configuration not stated): the “odorant receptor agonist call” value with OR8B4 (Homo sapiens), with OR8B8 (Homo sapiens) and in the test with OR8D1 (Homo sapiens) was “inactive” throughout.

Take `CCCc1ccc(O)c(OC)c1`: the “odorant receptor agonist call” value in the test with OR8D1 (Homo sapiens) is “inactive”.

For `CCCCCCC(=O)[O-].[H+]`, the “odorant receptor agonist call” value with OR8D1 (Homo sapiens) is “inactive”.

Take `CCC=CCCOC(C)=O`: the “odorant receptor agonist call” value with OR8D1 (Homo sapiens) was “inactive”.

In the case of `COc1nccnc1C(C)C`, the “odorant receptor agonist call” value in the test with OR8D1 (Homo sapiens) is “inactive”.

As to `CCCCCCC=CC=O`, in the test with OR8D1 (Homo sapiens), the “odorant receptor agonist call” value was “inactive”.

For `CCCCCCC=CCCC=O`, the “odorant receptor agonist call” value in the test on OR8B3 H20R Q24R M114I, with OR8B3 H20R Q24R Y113H, with OR8B3 H20R Q24R, in the test with OR8B4 (Homo sapiens), with OR8B4 and in the test with OR8B8 (Homo sapiens) was “inactive” throughout. Besides, the “odorant receptor agonist call” value with OR8B8 L101P, with OR8D1 (Homo sapiens) and in the test on OR8D1 C127G L194P was “inactive” throughout.

In the case of `CCC1OC(C)=C(O)C1=O` (configuration not stated), the “odorant receptor agonist call” value in the test on OR8B3 H20R Q24R M114I, in the test with OR8B3 H20R Q24R Y113H, with OR8B3 H20R Q24R, with OR8B4 (Homo sapiens), in the test on OR8B4 and with OR8B8 (Homo sapiens) was “inactive” throughout. The “odorant receptor agonist call” value in the test with OR8B8 L101P, in the test with OR8D1 (Homo sapiens), in the test on OR8D1 C127G L194P and in the test with OR8D1 L194P was “inactive” each time.

Regarding `CC1=C(O)C(=O)C(C)O1` (configuration not stated), the “odorant receptor agonist call” value in the test on OR8B3 H20R Q24R M114I, in the test with OR8B3 H20R Q24R Y113H, with OR8B3 H20R Q24R, in the test with OR8B4 (Homo sapiens), in the test with OR8B4 and in the test with OR8B8 (Homo sapiens) was “inactive” throughout. The “odorant receptor agonist call” value with OR8B8 L101P, in the test with OR8D1 (Homo sapiens), in the test with OR8D1 C127G L194P and in the test with OR8D1 L194P was “inactive” in each case.

Regarding `CC1=NC(C)C(C)S1` (configuration not stated), the “odorant receptor agonist call” value with OR8B3 H20R Q24R M114I, in the test with OR8B3 H20R Q24R Y113H, with OR8B3 H20R Q24R, with OR8B4 (Homo sapiens), in the test with OR8B4 and with OR8B8 (Homo sapiens) was “inactive” each time. The “odorant receptor agonist call” value in the test on OR8B8 L101P, with OR8D1 (Homo sapiens), with OR8D1 C127G L194P and in the test with OR8D1 L194P was “inactive” in each case.

With `CCOC(C)OCC`, the “odorant receptor agonist call” value in the test with OR8D1 (Homo sapiens) was “inactive”.

On to `CSCSC`, for which the “odorant receptor agonist call” value with OR8D1 (Homo sapiens) is “inactive”.

Consider `CCCC(S)CCOC(C)=O` (configuration not stated), for which the “odorant receptor agonist call” value in the test on OR8B3 H20R Q24R M114I, in the test on OR8B3 H20R Q24R Y113H, in the test with OR8B3 H20R Q24R, in the test with OR8B4 (Homo sapiens), with OR8B4 and with OR8B8 (Homo sapiens) was “inactive” each time. Besides, the “odorant receptor agonist call” value with OR8B8 L101P, in the test with OR8D1 (Homo sapiens), in the test with OR8D1 C127G L194P and in the test on OR8D1 L194P was “inactive” in each case.

In the case of `CCCCCC(=O)C(C)C(C)=O` (configuration not stated), the “odorant receptor agonist call” value in the test with OR8B4 (Homo sapiens), with OR8B8 (Homo sapiens) and with OR8D1 (Homo sapiens) was “inactive” in each case.

As to `CC1=CCC2CC1C2(C)C` (configuration not stated), the “odorant receptor agonist call” value with OR8D1 (Homo sapiens) is “inactive”.

`CC(=O)c1c(C)c([N+](=O)[O-])c(C(C)(C)C)c([N+](=O)[O-])c1C`: the “odorant receptor agonist call” value with OR8B4 (Homo sapiens), in the test with OR8B8 (Homo sapiens) and with OR8D1 (Homo sapiens) was “inactive” each time.

As for `CCOC(=O)CCSC`, the “odorant receptor agonist call” value with OR8D1 (Homo sapiens) was “inactive”.

For `CCC1OC(=O)C(O)=C1C` (configuration not stated), the “odorant receptor agonist call” value in the test with OR8B3 H20R Q24R M114I, in the test with OR8B3 H20R Q24R Y113H, with OR8B3 H20R Q24R, with OR8B4 (Homo sapiens), with OR8B4 and in the test with OR8B8 (Homo sapiens) was “inactive” in each case. Also, the “odorant receptor agonist call” value with OR8B8 L101P, with OR8D1 C127G L194P and with OR8D1 L194P was “inactive” in each case. In addition, in the test with OR8D1 (Homo sapiens), the “odorant receptor agonist call” value is “active”.

As to `CC1CCCCCCCCCCCCC(=O)C1` (configuration not stated), the “odorant receptor agonist call” value with OR8B4 (Homo sapiens), with OR8B8 (Homo sapiens) and in the test with OR8D1 (Homo sapiens) was “inactive” in each case.

In the case of `CC(C)=CCCC(C)=CCO`, the “odorant receptor agonist call” value with OR8D1 (Homo sapiens) was “inactive”.

In the case of `CC(CO)CS` (configuration not stated), the “odorant receptor agonist call” value with OR8B4 (Homo sapiens), in the test with OR8B8 (Homo sapiens) and with OR8D1 (Homo sapiens) was “inactive” each time.

Take `CSCCC=O`: the “odorant receptor agonist call” value in the test with OR8D1 (Homo sapiens) was “inactive”.

For `Cc1occc(=O)c1O`, the “odorant receptor agonist call” value with OR8D1 (Homo sapiens) is “inactive”.

Consider `CCc1ccc(O)cc1`, for which the “odorant receptor agonist call” value with OR8D1 (Homo sapiens) was “inactive”.

With `C=CC(O)CCCCC` (configuration not stated), the “odorant receptor agonist call” value with OR8D1 (Homo sapiens) was “inactive”.

As to `COc1ccc(C)cc1O`, in the test with OR8D1 (Homo sapiens), the “odorant receptor agonist call” value was “inactive”.

Turning to `CCCCCC(C)O` (configuration not stated), the “odorant receptor agonist call” value in the test with OR8D1 (Homo sapiens) is “inactive”.

In the case of `Cc1cnc(C)c(C)n1`, the “odorant receptor agonist call” value with OR8B3 H20R Q24R M114I, in the test with OR8B3 H20R Q24R Y113H, with OR8B3 H20R Q24R, with OR8B4 (Homo sapiens), with OR8B4 and with OR8B8 (Homo sapiens) was “inactive” in each case. The “odorant receptor agonist call” value with OR8B8 L101P, with OR8D1 (Homo sapiens), with OR8D1 C127G L194P and in the test on OR8D1 L194P was “inactive” each time.

With `CCCCCCCC(=O)[O-].[H+]`, in the test with OR8D1 (Homo sapiens), the “odorant receptor agonist call” value is “inactive”.

For the compound `CC1=C(O)C(=O)OC1C` (configuration not stated), the “odorant receptor agonist call” value in the test on OR8B3 H20R Q24R M114I, in the test on OR8B3 H20R Q24R Y113H, in the test with OR8B3 H20R Q24R, with OR8B4 (Homo sapiens), in the test on OR8B4 and in the test with OR8B8 (Homo sapiens) was “inactive” throughout. Further, the “odorant receptor agonist call” value in the test with OR8B8 L101P, in the test on OR8D1 C127G L194P and in the test on OR8D1 L194P was “inactive” each time. The “odorant receptor agonist call” value with OR8D1 (Homo sapiens) is “active”.

`COC(=O)C=Cc1ccccc1`: in the test with OR8D1 (Homo sapiens), the “odorant receptor agonist call” value was “inactive”.

On to `CCOC(=O)c1ccccc1`, for which the “odorant receptor agonist call” value with OR8D1 (Homo sapiens) is “inactive”.

In the case of `CCCC1CCCC(=O)O1` (configuration not stated), in the test with OR8D1 (Homo sapiens), the “odorant receptor agonist call” value is “inactive”.

With `CCC(S)C(C)CO` (configuration not stated), the “odorant receptor agonist call” value in the test with OR8B4 (Homo sapiens), with OR8B8 (Homo sapiens) and with OR8D1 (Homo sapiens) was “inactive” each time.

As for `CCCCC(S)C(C)CO` (configuration not stated), the “odorant receptor agonist call” value in the test with OR8B4 (Homo sapiens), with OR8B8 (Homo sapiens) and with OR8D1 (Homo sapiens) was “inactive” in each case.

For `OCC=Cc1ccccc1`, the “odorant receptor agonist call” value with OR8D1 (Homo sapiens) was “inactive”.
